Only some compounds are listed: those with a hit (about 3.5% of all), similar ones and a draw of the others.
pPAFAH inh: inhibitors of human plasma PAF acetylhydrolase (pPAFAH) | inhibition, % at 3.39 µM | hit rate 1.5% among 330,000 | Q13093 | AID 463082 | recombinant pPAFAH, FP-rhodamine probe fluorescence polarization;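 active means inhibition above the mean inhibition across the screen plus 3 SD, cut at about 25% in these data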;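 further: inhibitors block binding of the rhodamine activity-based probe so polarization drops; 0% = enzyme with DMSO and 100% = wells lacking pPAFAH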
PREPL inh: inhibits the human prolyl oligopeptidase-like enzyme; Q4J6C6; recombinant PREPL, fluorescence polarization activity-based probe; inhibition, % at 5.96 µM; hit rate 0.68% among 320,000; AID 2751;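 further: 0% = enzyme with DMSO and 100% = wells lacking enzyme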
PAFAH1B3 FP inh: blocks human PAF acetylhydrolase 1B catalytic subunit 3. Q15102. recombinant PAFAH1B3, FP-rhodamine probe, fluorescence polarization. inhibition, % at 3.39 µM. hit rate 0.28% among 340,000. AID 492972;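 active means inhibition above the screen-wide average of all tested compounds plus 3 SD, cut at about 25% in these data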;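 further: 0% = enzyme with DMSO only and 100% = wells lacking PAFAH1B3 protein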
Target sequence (Q15102 whole entry, looked up): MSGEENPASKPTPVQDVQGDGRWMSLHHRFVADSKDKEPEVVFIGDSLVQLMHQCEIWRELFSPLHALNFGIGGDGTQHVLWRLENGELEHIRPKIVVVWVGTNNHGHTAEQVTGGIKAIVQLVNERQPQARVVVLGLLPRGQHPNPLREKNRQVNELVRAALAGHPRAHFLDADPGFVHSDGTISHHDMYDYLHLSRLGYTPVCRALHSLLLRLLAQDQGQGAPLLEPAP
PAFAH2 FP inh: inhibitors of human PAFAH2; AID 492956; Q99487; inhibition, % at 3.39 µM; hit rate 0.99% among 340,000; recombinant PAFAH2, FP-rhodamine activity probe, fluorescence polarization;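 active means inhibition above the mean over all tested compounds plus 3 SD, cut at about 30% in these data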;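 further: inhibitors block probe labeling of enzyme so polarization drops; 0% = enzyme with DMSO and 100% = wells lacking PAFAH2 protein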
Apaf-1 inh: inhibitors of human Apaf-1 apoptosome. reconstituted apoptosome caspase-3 activity, DEVD-Rh110 fluorescence. AID 489030. O14727. inhibition, % at 20 µM. hit rate 0.71% among 330,000; active means inhibition of at least 40% at 20 µM;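 further: plate controls were DMSO wells for no effect and DEVD-CHO caspase inhibitor wells for full effect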
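Medium: Hepes buffer, pH 7.5 / System: biochemical Apaf-1 apoptosome reconstitution / Measured by: Rh110 fluorescence, excitation 480 nm, emission 540 nm / Times: compound with Apaf-1, dATP, procaspase-3 30 min, then 50 min reaction, room temperature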
PAFAH1B2 inh: blocks human PAF acetylhydrolase 1b catalytic subunit 2 | P68402 | recombinant PAFAH1B2, FP-rhodamine activity probe, fluorescence polarization | inhibition, % at 3.39 µM | hit rate 1.2% among 340,000;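 active means inhibition above the mean of all tested compounds plus 3 SD, cut at about 24% in these data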;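 further: 0% = enzyme with DMSO and 100% = wells lacking PAFAH1B2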
Target sequence (P68402 whole entry, looked up): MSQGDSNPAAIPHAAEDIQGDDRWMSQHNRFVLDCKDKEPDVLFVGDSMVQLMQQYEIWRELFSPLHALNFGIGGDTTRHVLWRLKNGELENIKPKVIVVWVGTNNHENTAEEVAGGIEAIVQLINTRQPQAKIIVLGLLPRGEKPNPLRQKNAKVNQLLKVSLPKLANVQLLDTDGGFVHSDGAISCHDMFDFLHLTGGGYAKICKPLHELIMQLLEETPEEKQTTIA
PREPL inh cf: human PREPL inhibition, confirmation. shares compounds with PREPL inh. recombinant PREPL, fluorescence polarization activity probe. inhibition, % at 5.96 µM. hit rate 67% among 2,000. AID 2803;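 further: 0% = protein with DMSO and 100% = wells lacking protein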
Starred values were filed as active, the others as inactive; · = no result given. Unless noted, no stated cut-off is given here; in the data, active means inhibition above about 43%; inactive means the rest.

SMILES | pPAFAH inh | PREPL inh | PAFAH1B3 FP inh | PAFAH2 FP inh | Apaf-1 inh | PAFAH1B2 inh | PREPL inh cf
CCOc1ccccc1N1CCN(C(=O)c2ccc(-c3ccc(OC(C)=O)cc3)cc2)CC1 | 8 | 6 | 4 | 9 | 25 | 3 | ·
COc1ccc(C(=O)Nc2ccc3nc(N4CCN(C)CC4)cc(C)c3c2)c(OC)c1 | 10 | 48* | 4 | -5 | 16 | 5 | 43
CCc1ccc(NC(=O)C2CCCN2S(=O)(=O)c2ccc3c(c2)n(C)c(=O)c(=O)n3C)cc1 (centres undefined) | 12 | 4 | 4 | 3 | -5 | -2 | ·
O=C(NCC1CCCO1)c1cccc(NS(=O)(=O)c2ccccc2)c1 (centres undefined) | 5 | 0 | -6 | 6 | -3 | -3 | ·
COc1cc(/C=C2/SC(=S)N(CC(=O)O)C2=O)ccc1OC(=O)c1cccs1 | -20 | 59* | -44 | -24 | -23 | -23 | 62*
Cc1ccc(N=c2ssnc2Cl)cc1 | 0 | 2 | 0 | -11 | 6 | 4 | ·
O=C(CN1CC[n+]2c(-c3cccs3)csc21)c1ccc(-c2ccccc2)cc1 | 7 | 46* | 2 | 4 | 34 | -2 | 42
CCOCc1c(C(=O)OCC(=O)Nc2ccccc2C(N)=O)oc2ccccc12 | 1 | -5 | 12 | 3 | 1 | -2 | ·
CC(=O)Nc1ccc(N(C(=O)Cc2cccs2)C(C(=O)NC2CCCC2)c2ccncc2)cc1 (centres undefined) | -1 | -6 | -7 | -9 | 11 | 3 | ·
Cc1ccsc1C(=O)OCC(=O)NC1CCS(=O)(=O)C1 (centres undefined) | 1 | 10 | 2 | 3 | 10 | 3 | ·
CCc1ccc(-c2nc(SCC(=O)NC3CC3)n[nH]2)cc1 | 4 | 0 | 8 | 0 | 4 | 6 | ·
COc1cc(/C=N/n2c(=S)[nH]nc(C)c2=O)cc([N+](=O)[O-])c1O | -3 | -11 | · | · | 2 | · | ·
CCC(CO)Oc1cc(NCc2ccc(F)cc2)c2ncn(C(C)C)c2c1 (centres undefined) | 8 | 50* | 6 | 0 | 43* | 4 | 14
Cc1ccc(Nc2nc(-c3sc(C)nc3C)cs2)cc1 | 17 | 46* | -2 | 1 | 16 | 0 | 32
O=C(C1CCN(c2ncnc3c2nc2n3CCCCC2)CC1)N1CCN(c2cccc(Cl)c2)CC1 | 12 | 49* | -4 | -3 | 39 | -2 | 47*
S=C(NCCCN1CCOCC1)N1CCN(c2nc(-c3ccc(Cl)cc3)cs2)CC1 | 9 | 44* | 2 | 4 | 37 | -1 | 43*
CC(=O)c1ccc(S(=O)(=O)NC2CC(=O)N(c3ccc(C)c(C)c3)C2)cc1 (centres undefined) | 9 | 5 | 1 | 2 | 8 | 9 | ·
O=C(COC(=O)c1cc(Cl)nc(Cl)c1)NC1CCCCCC1 | 8 | 7 | 10 | 12 | -1 | -3 | ·
O=C(Oc1ccc2ccc(=O)oc2c1)c1cccs1 | 0 | 45* | 11 | -8 | 9 | 2 | 60*
O=C(COC(=O)CCC(=O)c1cccs1)Nc1ccc(F)c(F)c1F | 8 | -6 | 3 | 3 | 1 | 1 | ·
CCOC(=O)c1c(NC(=O)c2cccs2)sc(C(=O)N(C)C)c1C | 5 | -1 | 2 | 4 | -12 | -1 | ·
Nc1ccccc1N=Nc1ccccc1N | 13 | 50* | 5 | 11 | 9 | 6 | 43*
CC(=O)Nc1sc(N/N=C\c2ccccc2)nc1-c1cccs1 | 6 | 1 | 6 | -1 | -4 | -3 | ·
Cc1ccc(-n2c(SCC(=O)N(C)C3CCS(=O)(=O)C3)nc3ccccc3c2=O)c(C)c1 (centres undefined) | 0 | 53* | 14 | 8 | -2 | 3 | 0
O=C(CCS(=O)(=O)c1ccc(Br)cc1)N1CCN(c2ccc(Cl)cc2)CC1 | -5 | -7 | 6 | 10 | 18 | 10 | ·
SMILES | pPAFAH inh | PREPL inh | PAFAH1B3 FP inh | PAFAH2 FP inh | Apaf-1 inh | PAFAH1B2 inh | PREPL inh cf
N#Cc1cc(C#N)c(SCC(=O)N2CC(=O)Nc3ccccc32)nc1N | 23 | 46* | 6 | 2 | -7 | 2 | 38
COc1cc(NC(=O)c2ccc(COc3ccccc3Br)o2)cc(OC)c1OC | 26* | 44* | 13 | 1 | 12 | 8 | 40
O=C(OCC(=O)N1CCc2ccccc2C1)c1cccc([N+](=O)[O-])c1 | 15 | 16 | 6 | 1 | -6 | 0 | ·
CC(Oc1ccc(Cl)cc1)C(=O)NCC1CCCO1 (centres undefined) | 7 | -8 | 9 | 6 | 0 | 2 | ·
Cc1ccc(NC(=O)c2ccc3c(c2)N(CC(=O)N2CCCCC2)C(=O)C(C)(C)O3)cc1 | 5 | 48* | 1 | 3 | 8 | 5 | 40
Cc1c(Cl)cccc1NC(=O)COC(=O)c1c2c(nc3ccccc13)CCN(Cc1ccccc1)C2 | 4 | 51* | -13 | -13 | 18 | 0 | 46*
CCOc1ccccc1O[C@H](c1ccccc1)[C@H]1CNCCO1 | -4 | 44* | -1 | -6 | 9 | 0 | 43
Clc1ccc(-c2csc(=Nc3cccnc3)n2CCCn2ccnc2)cc1Cl | 9 | 56* | 3 | 1 | 11 | 6 | 58*
COc1cc(/C=N\NC(=O)c2ccc(Cn3cc(Br)c([N+](=O)[O-])n3)o2)cc(OC)c1O | 27* | 51* | 0 | -2 | 8 | 1 | 41
COc1ccc(C2=NOC(Cn3nc(C(=O)NCc4ccccc4OC)cc3-c3ccccc3)C2)cc1 (centres undefined) | 8 | -16 | -3 | -7 | 10 | 1 | ·
Cc1cc(=O)oc2c3c(cc(OCC(=O)NCC(=O)O)c12)OC(C)(C)CC3 | 16 | 20 | 3 | 12 | -2 | 5 | ·
CC1(C)N=C(N)N=C(N)N1c1ccccc1 | -1 | -2 | 1 | 9 | -15 | 2 | ·
C[C@@H]1CN([C@@H](C)CO)C(=O)Cc2cc(NC(=O)Nc3ccc4c(c3)OCO4)ccc2O[C@@H]1CN(C)C(=O)NC1CCCCC1 | 9 | 54* | -1 | 5 | -4 | 6 | 46*
O=C(O)Cc1ccc(NC(=O)c2ccc(NC(=O)C3CC3)cc2)cc1 | -2 | 13 | 8 | -2 | 11 | -6 | ·
O=C(CN1CCCCC1)NCC1(c2ccccc2)CCCC1 | 4 | -3 | 2 | -2 | -3 | 29* | ·
CC(=O)N1CCN(c2ccc(NCc3cccc(C)c3)cc2)CC1 | 16 | 59* | -2 | 3 | 11 | 0 | 34
OC(c1ccccc1)(c1ccc(F)cc1)C(c1ccccc1)N1CCOCC1 (centres undefined) | 0 | -5 | 2 | -1 | 12 | 33* | ·
